# Source: ChEMBL document CHEMBL1144562, “Synthesis of a new class of 2-anilino substituted nicotinyl arylsulfonylhydrazides as potential anticancer and antibacterial agents” (2007)
# How the values were obtained:
# Assay type in all cases: functional
# Hs-578T = experiment: Antitumor activity against HS578T cells; conditions: Homo sapiens
# SK-MEL-28 = experiment: Antitumor activity against SK-MEL-28 cells; conditions: Homo sapiens
# SK-OV-3 = experiment: Antitumor activity against SKOV3 cells; conditions: Homo sapiens
# Summary of the method: (§1)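 Tested in the NCI 60-human-tumour-cell-line panel at five concentrations, in 10-fold dilutions from 10^-4 to 10^-8 M. Three parameters were taken from the dose-response data, each as log10 of the molar concentration: GI50 (50% net growth inhibition), TGI (total growth inhibition) and LC50 (50% net cell death).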
# [1] = system: Staphylococcus epidermidis; experiment: Antibacterial activity against Staphylococcus epidermidis MTCC 435 after 18 hrs; conditions: MTCC 435, 18 h
# Summary of the method: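 Disc diffusion (Kirby–Bauer) on Mueller-Hinton agar inoculated with fresh bacteria at 1-5 × 10^4 cfu mL-1. Compounds were dissolved in DMF at a range of concentrations, and discs were placed in triplicate. Plates were incubated at 30 °C for 18 h. MIC was taken as the lowest concentration giving no visible bacterial growth on the plate.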
# MDA-MB-435 = experiment: Antitumor activity against MDA-MB-435 cells; conditions: Homo sapiens
# HCT-15 = experiment: Antitumor activity against HCT15 cells; conditions: Homo sapiens
# SK-MEL-5 = experiment: Antitumor activity against SK-MEL-5 cells; conditions: Homo sapiens; summary of the method: as §1
# M14 = experiment: Antitumor activity against M14 cells; conditions: Homo sapiens
# TK-10 = experiment: Antitumor activity against TK10 cells; conditions: Homo sapiens; summary of the method: as §1
# HCC 2998 = experiment: Antitumor activity against HCC2998 cells; conditions: Homo sapiens
# A549 = experiment: Antitumor activity against A549 cells; conditions: Homo sapiens
# SNB-75 = experiment: Antitumor activity against SNB75 cells; conditions: Homo sapiens; summary of the method: as §1
# DU-145 = experiment: Antitumor activity against DU145 cells; conditions: Homo sapiens
# MCF7 = experiment: Antitumor activity against MCF7 cells; conditions: Homo sapiens
# UACC-257 = experiment: Antitumor activity against UACC257 cells; conditions: Homo sapiens; summary of the method: as §1
# HOP-62 = experiment: Antitumor activity against HOP62 cells; conditions: Homo sapiens
# KM12 = experiment: Antitumor activity against KM12 cells; conditions: Homo sapiens
# OVCAR-3 = experiment: Antitumor activity against OVCAR-3 cells; conditions: Homo sapiens
# NCI-H226 = experiment: Antitumor activity against NCI-H226 cells; conditions: Homo sapiens
# HOP-92 = experiment: Antitumor activity against HOP92 cells; conditions: Homo sapiens
# [2] = read-out: Log LC50 (the source's name) (converted)
smiles,measurement,setting,value
O=C(NNS(=O)(=O)c1ccc(F)cc1)c1cccnc1Nc1ccc(Cl)cc1Cl,GI50,Hs-578T,28.2 µM
same,CC50,Hs-578T; [2],> 100 µM
same,TGI,Hs-578T; read-out: Log TGI (converted),> 100 µM
same,GI50,SK-MEL-28,89.1 µM
same,LC50,SK-MEL-28,> 100 µM
same,TGI,SK-MEL-28; read-out: Log TGI (converted),> 100 µM
same,GI50,SK-OV-3,38 µM
same,CC50,SK-OV-3; [2],> 100 µM
same,TGI,SK-OV-3; read-out: Log TGI (converted),> 100 µM
same,MIC,[1],21 µg/mL
same,GI50,MDA-MB-435,85.1 µM
same,LC50,MDA-MB-435,> 100 µM
same,TGI,MDA-MB-435; read-out: Log TGI (converted),> 100 µM
same,GI50,HCT-15,26.9 µM
same,LC50,HCT-15,> 100 µM
same,TGI,HCT-15; read-out: Log TGI (converted),> 83.2 µM
same,GI50,SK-MEL-5,25.1 µM
same,LC50,SK-MEL-5,> 100 µM
same,TGI,SK-MEL-5; read-out: Log TGI (converted),85.1 µM
same,GI50,M14,46.8 µM
same,LC50,M14,> 100 µM
same,TGI,M14; read-out: Log TGI (converted),> 100 µM
same,GI50,TK-10,33.9 µM
same,LC50,TK-10,> 100 µM
same,TGI,TK-10; read-out: Log TGI (converted),> 100 µM
same,GI50,HCC 2998,30.2 µM
same,LC50,HCC 2998,> 100 µM
same,TGI,HCC 2998; read-out: Log TGI (converted),> 100 µM
same,GI50,A549,17.4 µM
same,LC50,A549,97.7 µM
same,TGI,A549; read-out: Log TGI (converted),40.7 µM
same,GI50,SNB-75,25.7 µM
same,CC50,SNB-75; [2],> 100 µM
same,TGI,SNB-75; read-out: Log TGI (converted),> 100 µM
same,GI50,DU-145,22.9 µM
same,LC50,DU-145,> 100 µM
same,TGI,DU-145; read-out: Log TGI (converted),55 µM
same,GI50,MCF7,31.6 µM
same,LC50,MCF7,> 100 µM
same,TGI,MCF7; read-out: Log TGI (converted),> 100 µM
same,GI50,UACC-257,11.7 µM
same,LC50,UACC-257,> 100 µM
same,TGI,UACC-257; read-out: Log TGI (converted),52.5 µM
same,GI50,HOP-62,30.9 µM
same,CC50,HOP-62; [2],> 100 µM
same,TGI,HOP-62; read-out: Log TGI (converted),85.1 µM
same,GI50,KM12,22.9 µM
same,CC50,KM12; [2],> 100 µM
same,TGI,KM12; read-out: Log TGI (converted),49 µM
same,GI50,OVCAR-3,29.5 µM
same,CC50,OVCAR-3; [2],> 100 µM
same,TGI,OVCAR-3; read-out: Log TGI (converted),95.5 µM
same,GI50,NCI-H226,29.5 µM
same,CC50,NCI-H226; [2],> 100 µM
same,TGI,NCI-H226; read-out: Log TGI (converted),97.7 µM
same,GI50,HOP-92,15.5 µM
same,CC50,HOP-92; [2],85.1 µM
